In brackets after ≈: the same amount, converted by molar mass.
What was measured:
Format in all cases: functional
[1] = tested on: Staphylococcus aureus; assay: Antibacterial activity against Staphylococcus aureus RN4220 overexpressing MsrA macrolide efflux protein after 18 hrs by MTT assay; details: RN4220, 18 h
Method in brief: (§1)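 MIC by broth microdilution in Mueller-Hinton broth with 20 mg/L Ca2+ and 10 mg/L Mg2+. Strains were grown overnight on nutrient agar at 37 °C. Agents were dissolved in DMSO, diluted in broth to a 512 mg/L stock, and serially diluted to a final 128−0.25 range with inoculum. Plates ran in duplicate for 18 h at 37 °C, then […] methanolic MTT for 30 min, scored by blue colour.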

[2] = tested on: Staphylococcus aureus; assay: Antibacterial activity against Staphylococcus aureus ATCC 25923 after 18 hrs by MTT assay; details: ATCC 25923, 18 h
Method in brief: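 Strain grown overnight at 37 °C on nutrient agar before assay. MIC by broth microdilution in Mueller-Hinton broth with 20 mg/L Ca2+ and 10 mg/L Mg2+. Agents in DMSO, diluted in MHB to a 512 mg/L stock, then serially diluted to a final 128−0.25 […]. Duplicates, 18 h at 37 °C, then 5 mg/L methanolic MTT for 30 min; colour read-out.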

[3] = tested on: Staphylococcus aureus; assay: Antibacterial activity against epidemic methicillin-resistant Staphylococcus aureus EMRSA-15 after 18 hrs by MTT assay; details: EMRSA-15, 18 h; method in brief: as §1
[4] = tested on: Staphylococcus aureus; assay: Antibacterial activity against Staphylococcus aureus XU212 overexpressing TetK tetracycline efflux pump after 18 hrs by MTT assay; details: XU212, 18 h; method in brief: as §1
[5] = tested on: Staphylococcus aureus; assay: Antibacterial activity against Staphylococcus aureus 1199B overexpressing NorA pump after 18 hrs by MTT assay; method in brief: as §1
[6] = tested on: Staphylococcus aureus; assay: Antibacterial activity against epidemic methicillin-resistant Staphylococcus aureus EMRSA-16 after 18 hrs by MTT assay; details: EMRSA-16, 18 h; method in brief: as §1

SMILES | MIC [1] [µg/mL] | MIC [2] [µg/mL] | MIC [3] [µg/mL] | MIC [4] [µg/mL] | MIC [5] [µg/mL] | MIC [6] [µg/mL]
C=C(COC(=O)CCC(C)C)[C@H]1Cc2cc(C(C)=O)ccc2O1 | > 128 | > 128 | > 128 | > 128 | > 128 | > 128
C=C(COC(=O)C(C)C)[C@H]1Cc2cc(C(C)=O)ccc2O1 | > 128 | > 128 | > 128 | > 128 | > 128 | > 128
C=C(COC(=O)C(C)CC)[C@H]1Cc2cc(C(C)=O)ccc2O1 (stereo partly specified) | > 128 | > 128 | > 128 | > 128 | > 128 | > 128
COC(=O)/C=C/c1ccc(OC/C=C(\C)CCC=C(C)C)cc1 | > 128 | > 128 | > 128 | > 128 | > 128 | > 128
COC(=O)/C=C\c1ccc(OC/C=C(\C)CCC=C(C)C)cc1 | > 128 | > 128 | > 128 | > 128 | > 128 | > 128
CCCc1oc(=O)c(C(C)c2c(O)c(CC=C(C)C)c(O)c(C(C)=O)c2O)c(O)c1C(C)C (stereo unspecified) | 32 (≈ 69.8 µM) | 128 (≈ 279 µM) | 32 (≈ 69.8 µM) | 128 (≈ 279 µM) | 32 (≈ 69.8 µM) | 128 (≈ 279 µM)
CCCc1oc(=O)c(C(c2ccccc2)c2c(O)c(CC=C(C)C)c(O)c(C(C)=O)c2O)c(O)c1C(C)C (stereo unspecified) | 2 (≈ 3.84 µM) | 8 (≈ 15.4 µM) | 6 (≈ 11.5 µM) | 4 (≈ 7.68 µM) | 16 (≈ 30.7 µM) | 8 (≈ 15.4 µM)
CCc1oc(=O)c(Cc2c(O)c(CC=C(C)C)c(O)c(C(C)=O)c2O)c(O)c1CC | 2 (≈ 4.8 µM) | 1 (≈ 2.4 µM) | 2 (≈ 4.8 µM) | 16 (≈ 38.4 µM) | 1 (≈ 2.4 µM) | 2 (≈ 4.8 µM)
CCc1c(C)oc(=O)c(C(C)c2c(O)c(CC=C(C)C)c(O)c(C(C)=O)c2O)c1O (stereo unspecified) | 128 (≈ 307 µM) | 64 (≈ 154 µM) | 128 (≈ 307 µM) | > 128 | 128 (≈ 307 µM) | 128 (≈ 307 µM)
CCCCCC(=O)C(c1c(O)c(CC=C(C)C)c(O)c(C(C)=O)c1O)c1c(O)c(CC)c(C)oc1=O (stereo unspecified) | 8 (≈ 16 µM) | 8 (≈ 16 µM) | 16 (≈ 32 µM) | 16 (≈ 32 µM) | 16 (≈ 32 µM) | 8 (≈ 16 µM)
C=C(COC(C)=O)[C@H]1Cc2cc(C(C)=O)ccc2O1 | > 128 | > 128 | > 128 | > 128 | > 128 | > 128
CCc1oc(=O)c(Cc2c(O)c(CC=C(C)C)c(O)c(C(C)=O)c2O)c(O)c1C [ARZANOL] | 2 (≈ 4.97 µM) | 1 (≈ 2.48 µM) | 4 (≈ 9.94 µM) | 4 (≈ 9.94 µM) | 1 (≈ 2.48 µM) | 2 (≈ 4.97 µM)
CCc1oc(=O)c(Cc2c(O)c3c(c(C(C)=O)c2O)OC(C)(C)CC3)c(O)c1C [CYCLOARZANOL A] | 32 (≈ 79.5 µM) | 32 (≈ 79.5 µM) | 128 (≈ 318 µM) | 128 (≈ 318 µM) | 128 (≈ 318 µM) | > 128
CCc1oc(=O)c(Cc2c(O)c(C(C)=O)c(O)c3c2OC(C)(C)CC3)c(O)c1C [CYCLOARZANOL B] | > 128 | > 128 | > 128 | > 128 | > 128 | > 128
CCc1oc(=O)c(Cc2c(O)c(C)c(CC)oc2=O)c(O)c1C [HELIPYRONE] | 12 (≈ 37.5 µM) | 64 (≈ 200 µM) | > 128 | > 128 | > 128 | 128 (≈ 400 µM)
CCc1oc(OC)c(Cc2c(O)c(CC=C(C)C)c(O)c(C(C)=O)c2O)c(=O)c1C [METHYLARZANOL] | > 128 | > 128 | > 128 | > 128 | > 128 | > 128
CCC(C)C(=O)C(C)c1oc(=O)c(C)c(O)c1C (stereo unspecified) [MICROPYRONE] | 128 (≈ 507 µM) | > 128 | > 128 | > 128 | > 128 | 128 (≈ 507 µM)
C=C(COC(=O)CCCCCCCC)[C@H]1Cc2cc(C(C)=O)ccc2O1 [NONANOYLBITALIN A] | > 128 | > 128 | > 128 | > 128 | > 128 | > 128
CCn1cc(C(=O)O)c(=O)c2cc(F)c(N3CCNCC3)cc21 [NORFLOXACIN] | 0.5 (≈ 1.57 µM) | 0.5 (≈ 1.57 µM) | 0.5 (≈ 1.57 µM) | 8 (≈ 25.1 µM) | 32 (≈ 100 µM) | 128 (≈ 401 µM)
C=C(COC(=O)CCCCCCC/C=C\CCCCCCCC)[C@H]1Cc2cc(C(C)=O)ccc2O1 [OLEOYLBITALIN A] | > 128 | > 128 | > 128 | > 128 | > 128 | > 128
C=C(COC(=O)CC)[C@H]1Cc2cc(C(C)=O)ccc2O1 [PROPANOYLBITALIN A] | > 128 | > 128 | > 128 | > 128 | > 128 | > 128
